# In ChEMBL document CHEMBL1129639, “Synthesis and cardiotonic activity of novel pyrimidine derivatives: crystallographic and quantum chemical studies” (J Med Chem, 1996):
# Key:
# [1] = species on record: Cavia porcellus; test: Ionotropic Response to 8-Phenyltheophylline (10E-4) in Electrically driven Left atrium from Resperpine-Treated Guinea pigs at the concentration of 3 x 10E-4 M; assay type: functional, Cardiac atrium
# How it was run: (§1)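 Electrically driven left atrium from reserpine-treated guinea pigs, 29 °C, pH 7.5. Cumulative 8-phenyltheophylline concentration-effect curves were run without or with 3 × 10^-5 to 3 × 10^-4 M test compound (DMSO). Developed tension given as % variation from control. Mean ± SEM of four assays from four experiments; Student's t-test against the 8-phenyltheophylline-only atrium.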
# [2] = species on record: Cavia porcellus; test: Ionotropic Response to 8-Phenyltheophylline (10e-4 M) in Electrically driven Left atrium from Resperpine-Treated Guinea pigs at the concentration of 10E-4 M; assay type: functional, Cardiac atrium; how it was run: as §1
# [3] = species on record: Cavia porcellus; test: Effect on the contractile force of spontaneously beating atria from Reserpine-treated guinea pigs as percentage variation from the control at concentration of 3 x 10E-6 M; assay type: functional
# How it was run: (§2)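 Atria from reserpine-treated guinea pigs (reserpine 2 mg/kg ip, 48 and 24 h before death; only tyramine-unresponsive preparations used). Bath solution at 29 °C, gassed 95% O2/5% CO2, pH 7.5, resting tension […]. After 90 min equilibration, compound added cumulatively, 5 min per concentration. Isometric developed-tension amplitude or beating rate given as % variation from untreated control. Mean ± SEM, 6-10 assays.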
# [4] = species on record: Cavia porcellus; test: Ionotropic Response to 8-Phenyltheophylline in Electrically driven Left atrium from Resperpine-Treated Guinea pigs at the concentration of 10E-4 M; assay type: functional, Cardiac atrium
# How it was run: (§3)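 Guinea pigs pretreated with reserpine (2 mg/kg ip) 48 and 24 h before sacrifice; atria unresponsive to tyramine (2 µg/mL) used. Left atrium electrically driven, in oxygenated salt solution (95% O2/5% CO2, pH 7.5, 29 °C), resting tension […], isometric developed tension. 90 min equilibration; test agent present while cumulative 8-phenyltheophylline curves run, 5 min per concentration; % variation from control; mean ± SEM, four assays.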
# [5] = species on record: Cavia porcellus; test: Effect on the frequency rate of spontaneously beating atria from Reserpine-treated guinea pigs as percentage variation from the control at concentration of 10E-4 M; assay type: functional; how it was run: as §2
# [6] = species on record: Cavia porcellus; test: Ionotropic Response to 8-Phenyltheophylline (3 x 10E-5 M) in Electrically driven Left atrium from Resperpine-Treated Guinea pigs at the concentration of 3 x 10E-4 M; assay type: functional, Cardiac atrium; how it was run: as §3
# [7] = species on record: Cavia porcellus; test: Ionotropic Response to 8-Phenyltheophylline in Electrically driven Left atrium from Resperpine-Treated Guinea pigs at the concentration of 3 x 10E-4 M; assay type: functional, Cardiac atrium; how it was run: as §3
# [8] = species on record: Cavia porcellus; test: Compound was evaluated for its effect on the frequency rate of spontaneously beating atria from Reserpine-treated guinea pigs as percentage variation from the control at concentration of 3 x 10E-5 M; assay type: functional; how it was run: as §2
# [9] = species on record: Cavia porcellus; test: Effect on the contractile force of spontaneously beating atria from Reserpine-treated guinea pigs as percentage variation from the control at concentration of 3 x 10E-4 M; assay type: functional; how it was run: as §2
# [10] = species on record: Cavia porcellus; test: Ionotropic Response to 8-Phenyltheophylline (3 x 10E-5 M) in Electrically driven Left atrium from Resperpine-Treated Guinea pigs at the concentration of 3 x 10E-5 M; assay type: functional, Cardiac atrium; how it was run: as §3
# [11] = species on record: Cavia porcellus; test: Effect on the frequency rate of spontaneously beating atria from Reserpine-treated guinea pigs as percentage variation from the control at concentration of 10E-3 M; assay type: functional; how it was run: as §2
# [12] = species on record: Cavia porcellus; test: Ionotropic Response to 8-Phenyltheophylline (10e-5 M) in Electrically driven Left atrium from Resperpine-Treated Guinea pigs at the concentration of 10E-4 M; assay type: functional, Cardiac atrium; how it was run: as §1
# [13] = species on record: Cavia porcellus; test: Inotropic effect in electrically driven left atrium from reserpine-treated guinea pigs at concentration of 10E-5 M; assay type: functional, Cardiac atrium
# How it was run: (§4)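 Electrically driven left atrium from reserpine-treated guinea pigs (tyramine-unresponsive), 29 °C, pH 7.5, resting tension […], 90 min equilibration. Compound dissolved in DMSO and added cumulatively, 5 min per step. Where used, adenosine deaminase was preincubated 20 min, and basal force was taken after ADA addition. Developed tension given as % change over control. Mean ± SEM of six assays.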
# [14] = species on record: Cavia porcellus; test: Effect on the contractile force of spontaneously beating atria from Reserpine treated guinea pigs as percentage variation from the control at concentration of 10E-4 M; assay type: functional; how it was run: as §2
# [15] = species on record: Cavia porcellus; test: Inotropic effect in electrically driven left atrium from reserpine-treated guinea pigs at concentration of 10E-4 M; assay type: functional, Cardiac atrium; how it was run: as §4
# [16] = species on record: Cavia porcellus; test: Effect on the frequency rate of spontaneously beating atria from Reserpine-treated guinea pigs as percentage variation from the control at concentration of 10E-6 M; assay type: functional; how it was run: as §2
# [17] = species on record: Cavia porcellus; test: Effect on the frequency rate of spontaneously beating atria from Reserpine-treated guinea pigs as percentage variation from the control at concentration of 10E-5 M; assay type: functional; how it was run: as §2
# [18] = species on record: Cavia porcellus; test: Effect on the contractile force of spontaneously beating atria from Reserpine-treated guinea pigs as percentage variation from the control at concentration of 10E-6 M; assay type: functional; how it was run: as §2
# [19] = species on record: Cavia porcellus; test: Effect on the contractile force of spontaneously beating atria from Reserpine-treated guinea pigs as percentage variation from the control at concentration of 10E-5 M; assay type: functional; how it was run: as §2
# [20] = species on record: Cavia porcellus; test: Ionotropic Response to 8-Phenyltheophylline (3 x 10E-5 M) in Electrically driven Left atrium from Resperpine-Treated Guinea pigs at the concentration of 10E-4 M; assay type: functional, Cardiac atrium; how it was run: as §3
# [21] = species on record: Cavia porcellus; test: Ionotropic Response to 8-Phenyltheophylline (3 x 10E-6 M) in Electrically driven Left atrium from Resperpine-Treated Guinea pigs at the concentration of 3 x 10E-5 M; assay type: functional, Cardiac atrium; how it was run: as §3
# [22] = species on record: Cavia porcellus; test: Inotropic effect in electrically driven left atrium from reserpine-treated guinea pigs at concentration of 10E-6 M; assay type: functional, Cardiac atrium; how it was run: as §4
# [23] = species on record: Cavia porcellus; test: Inotropic effect in electrically driven left atrium from reserpine-treated guinea pigs at concentration of 3 x 10E-6 M; assay type: functional, Cardiac atrium; how it was run: as §4
# [24] = species on record: Cavia porcellus; test: Compound was evaluated for its effect on the frequency rate of spontaneously beating atria from Reserpine-treated guinea pigs as percentage variation from the control at concentration of 3 x 10E-6 M; assay type: functional; how it was run: as §2
# [25] = species on record: Cavia porcellus; test: Inotropic effect in electrically driven left atrium from reserpine-treated guinea pigs at concentration of 3 x 10E-5 M; assay type: functional, Cardiac atrium; how it was run: as §4
# [26] = species on record: Cavia porcellus; test: Ionotropic Response to 8-Phenyltheophylline (3 x 10E-6 M) in Electrically driven Left atrium from Resperpine-Treated Guinea pigs at the concentration of 10E-4 M; assay type: functional, Cardiac atrium; how it was run: as §3
# [27] = biological target: T1, Adenosine receptor A1 (Cavia porcellus, UniProt P47745); test: Inhibition of [3H]-CHA binding to Adenosine A1 receptor in guinea pig heart
# T1 sequence (P47745 whole entry): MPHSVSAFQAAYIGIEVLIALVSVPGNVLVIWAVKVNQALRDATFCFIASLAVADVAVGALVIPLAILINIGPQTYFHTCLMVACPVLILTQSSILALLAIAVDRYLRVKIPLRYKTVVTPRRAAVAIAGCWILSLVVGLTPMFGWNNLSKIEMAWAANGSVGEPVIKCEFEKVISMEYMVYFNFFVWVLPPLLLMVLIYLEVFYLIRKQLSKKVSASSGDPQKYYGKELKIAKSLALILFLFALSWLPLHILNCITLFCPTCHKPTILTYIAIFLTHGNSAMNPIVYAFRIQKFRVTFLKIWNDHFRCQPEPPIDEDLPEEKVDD
# How it was run: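 Guinea pig heart membranes prepared in 50 mM Tris-HCl pH 7.4 and pretreated with adenosine deaminase 2 IU/mL for 30 min at 37 °C. Incubated with 1 nM [3H]CHA, membranes from 15 mg tissue, 120 min at 23 °C. Bound ligand separated by GF/B filtration; nonspecific binding defined with (R)-PIA. Six concentrations tested in triplicate; IC50 by probit analysis.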
# [28] = species on record: Cavia porcellus; test: Effect on the contractile force of spontaneously beating atria from Reserpine-treated guinea pigs as percentage variation from the control at concentration of 3 x 10E-5 M; assay type: functional; how it was run: as §2
# [29] = species on record: Cavia porcellus; test: Ionotropic Response to 8-Phenyltheophylline (10e-5 M)in Electrically driven Left atrium from Resperpine-Treated Guinea pigs at the concentration of 3 x 10E-5 M; assay type: functional, Cardiac atrium; how it was run: as §1
# [30] = species on record: Cavia porcellus; test: Inotropic effect in electrically driven left atrium from reserpine-treated guinea pigs at concentration of 10E-3 M; assay type: functional, Cardiac atrium; how it was run: as §4
# [31] = species on record: Cavia porcellus; test: Ionotropic Response to 8-Phenyltheophylline (10E-5) in Electrically driven Left atrium from Resperpine-Treated Guinea pigs at the concentration of 3 x 10E-4 M; assay type: functional, Cardiac atrium; how it was run: as §1
# [32] = species on record: Cavia porcellus; test: Ionotropic Response to 8-Phenyltheophylline in Electrically driven Left atrium from Resperpine-Treated Guinea pigs at the concentration of 3 x 10E-5 M; assay type: functional, Cardiac atrium; how it was run: as §3
# [33] = species on record: Cavia porcellus; test: Inotropic effect in electrically driven left atrium from reserpine-treated guinea pigs at concentration of 3 x 10E-4 M; assay type: functional, Cardiac atrium; how it was run: as §4
# [34] = species on record: Cavia porcellus; test: Effect on the contractile force of spontaneously beating atria from Reserpine-treated guinea pigs as percentage variation from the control at concentration of 10E-3 M; assay type: functional; how it was run: as §2
# [35] = species on record: Cavia porcellus; test: Ionotropic Response to 8-Phenyltheophylline (10e-4 M) in Electrically driven Left atrium from Resperpine-Treated Guinea pigs at the concentration of 3 x 10E-5 M; assay type: functional, Cardiac atrium; how it was run: as §1
# [36] = species on record: Cavia porcellus; test: Ionotropic Response to 8-Phenyltheophylline (3 x 10E-6 M) in Electrically driven Left atrium from Resperpine-Treated Guinea pigs at the concentration of 3 x 10E-4 M; assay type: functional, Cardiac atrium; how it was run: as §3
# [37] = species on record: Cavia porcellus; test: Compound was evaluated for its effect on the frequency rate of spontaneously beating atria from Reserpine-treated guinea pigs as percentage variation from the control at concentration of 3 x 10E-4 M; assay type: functional; how it was run: as §2
structure (smiles),measurement,setting,value
COC(=O)c1cnc(N(C)C)nc1Cc1ccccc1,Variation,[1],-6.66%
same,Variation,[2],19%
same,Variation,[3],5.83%
same,Variation,[4],-9.37%
same,Variation,[5],-16.06%
same,Variation,[6],-11%
same,Variation,[7],-33.52%
same,Variation,[8],-8.03%
same,Variation,[9],-55.28%
same,Variation,[10],14.9%
same,Variation,[11],-100%
same,Variation,[12],-3.33%
same,Variation,[13],7.45%
same,Variation,[14],-13.54%
same,Variation,[15],-14.2%
same,Variation,[16],0%
same,Variation,[17],0%
same,Variation,[18],0%
same,Variation,[19],8.97%
same,Variation,[20],2.72%
same,Variation,[21],8.79%
same,Variation,[22],0%
same,Variation,[23],4.85%
same,Variation,[24],0%
same,Variation,[25],-5.21%
same,Variation,[26],-4.34%
same,IC50,[27],21.3 µM
same,Variation,[28],-6.54%
same,Variation,[29],11%
same,Variation,[30],-100%
same,Variation,[31],-22.2%
same,Variation,[32],-6.66%
same,Variation,[33],-48.3%
same,Variation,[34],-100%
same,Variation,[35],20.2%
same,Variation,[36],-28.9%
same,Variation,[37],-55.15%
